In PMC3358452 (Chemical Research in Toxicology, 2012):
Read-outs that look alike come from different tables or passages of the source.

Columns and labels:
[1] = assay type: physicochemical
Outline: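 Reverse-phase HPLC quantified lactone left after an acidic aqueous solution reached equilibrium at 25 °C. The solution initially held 0.05 M lactone, measured gravimetrically, in 5% by volume acetonitrile. Ionic strength was set with KCl and hydrogen ion concentration varied. Remaining lactone was interpolated from a standard curve; triplicate injections per determination.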

Kinetics of decay = assay type: physicochemical; details: for half-life at 0.0013 M: buffered aqueous solution, pH 7, t1/2 for decay
Outline: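 The first check was in D2O with 0.005 M DCl, 0.005 M lactone and 0.005 M acetonitrile as internal standard, at 25 °C. Loss of the C-6 1H-NMR resonances at 4.78 ppm was compared with UV decay at 225 nm. The extended UV runs used 220–235 nm, 5% acetonitrile/H2O, ionic strength 1 M (KCl), 25 °C and 0.0013 M lactone. Buffers were formic, acetic, cacodylic and ethylphosphonic.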

[2] = Lower limit of KO by monitoring disappearance of the lactone multiplets; assay type: physicochemical; details: D2O, 1 M DClO4, lactone multiplets monitored to equilibrium
pKa of = assay type: physicochemical; details: Calculated pKa, 25 °C, buffer 0.05 M, AH/A- = 1.0
Outline: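 pH was measured in solutions of the sodium salt of the acid, measured gravimetrically and partially neutralized with HCl. Solutions held 5% by volume acetonitrile, with ionic strength balanced by KCl. […] Mean and SD of duplicates at 25 °C.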

[3] = fit of log ko vs pH, 25 °C, ionic strength 1 M (KCl), 5% by volume acetonitrile
[4] = group 2: AFB1 followed by 1 (1.32 g over 12 weeks), mean ± SEM
[5] = group 3: 1 only (1.32 g over 12 weeks)

aflatoxin B1 [AFB1, reference compound]
Foci per cubic cm (morphometric) (F344 rat liver; rat, in vivo): 1230 ± 410 | Mean Diameter of foci (morphometric) (F344 rat liver; rat, in vivo): 227 ± 35 microns | Mean Foci Counted (observed) (F344 rat liver; rat, in vivo): 44 ± 8 | Volume % of liver occupied by GST-P positive foci (F344 rat liver; rat, in vivo): 3.1 ± 1.0% | average size of observed GST-P positive foci (F344 rat liver; rat, in vivo): > 200 µm

O=C1COCCO1 [compound 1, 1,4-Dioxan-2-one]
KOA, equilibrium constant between 1 and carboxylic acid anion 3 and the proton (KOA = Ka × KO) ([1]; 25 °C, ionic strength 1M (KCl), 5% by volume acetonitrile): 0.034 ± 0.002 M | Ko, equilibrium constant for lactone 1 and its open-chain acid form ([1]; 25 °C, [HCl] 0.05 M, total ionic strength 0.05 M, 5% by volume acetonitrile): 71 | Ko, equilibrium constant for lactone 1 and its open-chain acid form ([1]; 25 °C, [HCl] 0.10 M, total ionic strength 1.0 M (KCl), 5% by volume acetonitrile): 70 | Ko, equilibrium constant for lactone 1 and its open-chain acid form ([1]; 25 °C, [HCl] 0.20 M, total ionic strength 1.0 M (KCl), 5% by volume acetonitrile): 70 | KO, equilibrium constant between 1 and hydrolysis product 2 ([1]; acidic aqueous media, 25 °C, ionic strength 1M (KCl), 5% by volume acetonitrile): 70 ± 3.5 | lactone as percent of the total species at equilibrium ([1]; pH = 7): ~ 3 ×10^−4% | first order rate constant of decay (NMR) (Kinetics of decay; 1H-NMR, D2O, 0.005 M DCl, 25 °C): 0.017 ± 0.002 min⁻¹ | first order rate constant of decay (UV) (Kinetics of decay; UV spectrophotometry, D2O, 0.005 M DCl, 25 °C): 0.016 ± 0.001 min⁻¹ | half-life at 0.0013 M (Kinetics of decay; pH 7): 2.12 h | half-life at 0.0013 M (Kinetics of decay; pH = 7.0, 25 °C): ~2 h | factor by which 1 is more reactive toward hydroxide ion than valerolactone (Kinetics of decay; comparison with literature rate constant): ~ 1500 | kH+, hydrogen ion catalyzed rate constant for solvolysis (Kinetics of decay; [3]): 1.1 (± 0.1) M^−1 min^−1 | kOH, hydroxide ion catalyzed rate constant (Kinetics of decay; [3]): 4.1 (± 0.3) × 10^4 M^−1 min^−1 | kw, water catalyzed (pH-independent) rate constant (Kinetics of decay; [3]): 9.9 (± 0.5) × 10^−4 min^−1 | KO, lower limit value [2]: > 50 | average size of observed GST-P positive foci (F344 rat liver; group 2 (AFB1 + 1), data not shown): > 200 µm | Foci per cubic cm (morphometric) (F344 rat liver; [4]): 1190 ± 230 | Mean Diameter of foci (morphometric) (F344 rat liver; [4]): 210 ± 32 microns | Volume % of liver occupied by GST-P positive foci (F344 rat liver; [4]): 2.1 ± 0.7% | diameter of the single focus observed (F344 rat liver; group 3 (1 only)): 65 µm | Mean Diameter of foci (morphometric) (F344 rat liver; [5]): 65 microns | Volume % of liver occupied by GST-P positive foci (F344 rat liver; [5]): 0.001% | Foci per cubic cm (morphometric) (F344 rat liver; group 3: 1 only (1.32 g over 12 weeks), mean ± SEM): 6.1 ± 6.1 | Mean Foci Counted (observed) (F344 rat liver; group 3: 1 only, gavage 3 days/week for 12 weeks (1.32 g total), mean ± SEM): 0.1 ± 0.1

O=C(O)COCCO [compound 2, 2-(2-hydroxyethoxy) acetic acid]
pKa (pKa of; ionic strength 0.05 M): 3.43 | pKa (pKa of; ionic strength 0.25 M (KCl)): 3.36 | pKa (pKa of; ionic strength 0.35 M (KCl)): 3.36 | pKa (pKa of; ionic strength 0.45 M (KCl)): 3.36 | pKa (pKa of; ionic strength 0.55 M (KCl)): 3.38
